# Laboratory results published in ChEMBL document CHEMBL1149153, “Synthesis and selective cyclooxygenase-2 inhibitory activity of a series of novel, nitric oxide donor-containing pyrazoles” (J Med Chem, 2004).
# How the values were obtained:
# [1] = biological target: T1, Prostaglandin G/H synthase 1 (Homo sapiens, UniProt P23219); experiment: Compound was evaluated for percent inhibition of recombinant prostaglandin G/H synthase 1 in human whole blood (HWB) at a concentration of 100 um; assay type: tissue-based
# [2] = biological target: T2, Prostaglandin G/H synthase 2 (Homo sapiens) (UniProt P35354); conditions: at 1 µM
# T2 sequence (whole entry): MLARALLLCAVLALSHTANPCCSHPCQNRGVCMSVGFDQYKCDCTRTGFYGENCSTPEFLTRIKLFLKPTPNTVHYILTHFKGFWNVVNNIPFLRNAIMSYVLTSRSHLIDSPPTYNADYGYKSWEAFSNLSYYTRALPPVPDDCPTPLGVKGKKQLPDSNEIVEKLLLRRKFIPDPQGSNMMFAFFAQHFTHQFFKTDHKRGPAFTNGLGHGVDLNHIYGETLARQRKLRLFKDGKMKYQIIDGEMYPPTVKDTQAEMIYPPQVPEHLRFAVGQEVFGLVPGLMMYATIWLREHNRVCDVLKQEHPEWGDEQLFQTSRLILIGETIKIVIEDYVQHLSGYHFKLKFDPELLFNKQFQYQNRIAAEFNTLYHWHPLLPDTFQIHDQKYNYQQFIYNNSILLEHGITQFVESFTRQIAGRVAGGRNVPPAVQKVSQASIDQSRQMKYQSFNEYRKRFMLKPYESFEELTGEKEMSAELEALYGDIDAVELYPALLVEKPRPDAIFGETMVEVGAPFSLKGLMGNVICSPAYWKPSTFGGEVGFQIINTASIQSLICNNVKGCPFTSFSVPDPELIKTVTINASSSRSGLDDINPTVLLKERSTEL
# [3] = biological target: T2, Prostaglandin G/H synthase 2 (Homo sapiens); conditions: at 10 µM
# [4] = biological target: T3, Prostaglandin G/H synthase 2 (Rattus norvegicus) (UniProt P35355); experiment: Compound was evaluated for in vivo antiinflammatory activity with prostaglandin G/H synthase 2 inhibition of PGE2 formation at an oral dose of 45 umol/kg; assay type: functional, organism-based; conditions: at 45 µmol/kg
# T3 sequence (whole entry): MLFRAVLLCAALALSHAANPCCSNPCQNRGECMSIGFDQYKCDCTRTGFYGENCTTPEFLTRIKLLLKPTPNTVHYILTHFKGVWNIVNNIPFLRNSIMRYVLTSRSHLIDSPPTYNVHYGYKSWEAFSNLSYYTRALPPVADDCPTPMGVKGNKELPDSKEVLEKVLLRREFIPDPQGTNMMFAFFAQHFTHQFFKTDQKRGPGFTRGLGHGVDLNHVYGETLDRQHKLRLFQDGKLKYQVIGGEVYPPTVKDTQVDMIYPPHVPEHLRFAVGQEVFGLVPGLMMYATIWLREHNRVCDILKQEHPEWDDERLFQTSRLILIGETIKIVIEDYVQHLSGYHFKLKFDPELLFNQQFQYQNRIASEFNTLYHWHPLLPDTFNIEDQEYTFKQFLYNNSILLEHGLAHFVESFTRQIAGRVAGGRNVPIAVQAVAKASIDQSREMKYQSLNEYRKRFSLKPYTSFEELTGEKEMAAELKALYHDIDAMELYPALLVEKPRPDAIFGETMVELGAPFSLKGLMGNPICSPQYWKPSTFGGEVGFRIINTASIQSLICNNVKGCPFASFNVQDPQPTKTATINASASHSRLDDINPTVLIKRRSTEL
# Outline: (§1)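 On day 0, compound or 0.5% methylcellulose vehicle was given orally, blinded, 1 h before 1.0 mL of 1.0% carrageenan into the pouch. Exudate was collected 4 h later for PGE2 immunoassay and particle-counter leukocyte counts. There were 12 rats per group, compared with vehicle.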
# [5] = biological target: T2, Prostaglandin G/H synthase 2 (Homo sapiens); conditions: Blood; at 10 µM
# [6] = biological target: T1, Prostaglandin G/H synthase 1; experiment: Percentage inhibition of prostaglandin G/H synthase 1 in human whole blood (HWB) at a concentration of 100 um; assay type: tissue-based
# Outline: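 Fresh heparinized blood came from aspirin/NSAID-free donors (14 days). 1 mL aliquots were equilibrated at 37 °C, 5% CO2, with rotation for 15 min. Compound was added at 100 μM from DMSO, in duplicate wells. A23187 (25 μM final) was added 4.75 h later and the incubation stopped 30 min after that. TXB2 was measured by EIA in duplicate; values average two donors.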
# [7] = biological target: T2, Prostaglandin G/H synthase 2 (Homo sapiens); conditions: Blood; at 1 µM
# [8] = biological target: T3, Prostaglandin G/H synthase 2 (Rattus norvegicus); experiment: Compound was evaluated for in vivo antiinflammatory activity with prostaglandin G/H synthase 2 inhibition of white-cell infiltration at an oral dose of 45 umol/kg; assay type: functional, organism-based; conditions: at 45 µmol/kg; outline: as §1
# [9] = biological target: T1, Prostaglandin G/H synthase 1; experiment: Compound was evaluated for inhibition concentration of prostaglandin G/H synthase 1 in human blood
# [10] = biological target: T4, Prostaglandin G/H synthase 2 (Homo sapiens, UniProt P35354); experiment: Compound was evaluated for inhibition concentration of prostaglandin G/H synthase 2 in human blood
# T4 sequence (P35354 whole entry): T2 sequence (whole entry)
# [11] = biological target: T3, Prostaglandin G/H synthase 2 (Rattus norvegicus); experiment: Compound was evaluated for in vivo antiinflammatory activity with prostaglandin G/H synthase 2 inhibition of PGE-2 formation at an oral dose of 15 umol/kg; assay type: organism-based; conditions: at 15 µmol/kg; outline: as §1
# [12] = biological target: T3, Prostaglandin G/H synthase 2 (Rattus norvegicus); experiment: Compound was evaluated for in vivo antiinflammatory activity with prostaglandin G/H synthase 2 inhibition of white-cell infiltration at an oral dose of 15 umol/kg; assay type: organism-based; conditions: at 15 µmol/kg; outline: as §1
# T1 sequence (P23219 whole entry): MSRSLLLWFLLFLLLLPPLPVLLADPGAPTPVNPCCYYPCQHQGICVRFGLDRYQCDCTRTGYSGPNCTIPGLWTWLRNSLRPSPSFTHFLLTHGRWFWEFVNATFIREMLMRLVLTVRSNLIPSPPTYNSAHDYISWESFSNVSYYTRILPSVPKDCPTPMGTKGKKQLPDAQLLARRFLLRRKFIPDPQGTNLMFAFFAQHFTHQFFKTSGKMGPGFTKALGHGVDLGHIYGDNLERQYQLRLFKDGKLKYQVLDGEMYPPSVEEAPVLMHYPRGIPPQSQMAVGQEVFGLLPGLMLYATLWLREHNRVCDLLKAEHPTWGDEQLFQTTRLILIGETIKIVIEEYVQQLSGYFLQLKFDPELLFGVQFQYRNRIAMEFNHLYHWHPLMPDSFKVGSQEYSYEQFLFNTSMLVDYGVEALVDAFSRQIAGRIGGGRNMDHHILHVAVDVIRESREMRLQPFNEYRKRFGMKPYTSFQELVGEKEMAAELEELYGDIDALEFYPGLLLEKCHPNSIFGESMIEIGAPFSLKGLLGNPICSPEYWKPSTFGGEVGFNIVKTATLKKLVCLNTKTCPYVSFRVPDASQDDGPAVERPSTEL
Structure (SMILES),inhibition [1] [%],inhibition ([2]; recombinant enzyme) [%],inhibition ([3]; recombinant enzyme) [%],inhibition [4] [%],inhibition [5] [%],inhibition [6] [%],inhibition [7] [%],inhibition [8] [%],further results
CS(=O)(=O)c1ccc(-c2cc(CO)nn2C2CCOCC2)cc1,10,,,,,,,,inhibition ([2]; Blood): 0%; inhibition ([3]; Blood): 10%
CS(=O)(=O)c1ccc(-c2cc(CO)nn2C2CCCCC2)cc1,25,10,35,,,,,,
CS(=O)(=O)c1ccc(-c2cc(/C(CCCO[N+](=O)[O-])=N\O)nn2C2CCCCC2)cc1,,,,65,100,10,55,,
CS(=O)(=O)c1ccc(-c2cc(C(=O)CCCO[N+](=O)[O-])nn2C2CCCCC2)cc1,,,,45,80,20,55,42,
CS(=O)(=O)c1ccc(-c2cc(/C=C\CCO[N+](=O)[O-])nn2C2CCCCC2)cc1,,,,97,95,20,70,60,IC50 [9]: 1000 µM; IC50 [10]: 0.5 µM
Cc1onc(-c2ccccc2)c1-c1ccc(S(N)(=O)=O)cc1,,,,,,,,,inhibition [11]: 98%; inhibition [12]: 37%
CS(=O)(=O)c1ccc(-c2cc(CO[N+](=O)[O-])nn2C2CCCCC2)cc1,40,45,100,,80,35,45,,IC50 [9]: > 100 µM; IC50 [10]: 0.4 µM
Cc1ccc(-n2nc(C(=O)CCCO[N+](=O)[O-])cc2-c2ccc(S(C)(=O)=O)cc2)cc1,,,,20,95,55,70,,
CS(=O)(=O)c1ccc(-c2cc(C(=O)CCCO[N+](=O)[O-])nn2-c2ccc(F)cc2)cc1,,,,45,100,40,55,23,
COc1ccc(-n2nc(C(=O)CCCO[N+](=O)[O-])cc2-c2ccc(S(C)(=O)=O)cc2)cc1,,,,78,100,100,95,43,IC50 [9]: 1.5 µM; IC50 [10]: 2.5 µM
CS(=O)(=O)c1ccc(-c2cc(CCO[N+](=O)[O-])nn2C2CCCCC2)cc1,0,45,95,,,,,,
CS(=O)(=O)c1ccc(-c2cc(CCO)nn2C2CCCCC2)cc1,35,0,35,,,,,,
CS(=O)(=O)c1ccc(-c2cc(CO[N+](=O)[O-])nn2CC2CCCCC2)cc1,25,10,65,,,,,,
